Experimental data from ChEMBL document CHEMBL2424641, “Synthesis and evaluation of novel radioligands for positron emission tomography imaging of the orexin-2 receptor” (J Med Chem, 2013).
Calls of active or inactive are those of the source. The rule behind the calls is not given here.

What was measured:
[1] = system: LLC-PK1; assay: Flux ratio of permeability from apical to basolateral to basolateral to apical side in pig LLC-PK1 cells after 2 hrs; type: ADME, cell-based, Sus scrofa; conditions: llc-pk1, 2 h
In short: (§1)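 LLC-PK1 and LLC-MDR1 monolayers, 5 days post-seeding, preincubated 2 h at 37 °C in HBSS/10 mM HEPES. Compound added apically or basally, 2 h at 37 °C; opposite side assayed by LC-MS. Papp = Q/t/C0/A; FR = Papp(b→a)/Papp(a→b); corrected FR = FR(LLC-MDR1)/FR(LLC-PK1).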

[2] = system: Thalamus; assay: Drug uptake in P-gp-knockout rat thalamus at 78.7 to 189.8 MBq, iv after 90 mins by PET analysis; type: ADME, organism-based; conditions: in vivo, 1.5 h
In short: (§2)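 Male Mdr1a-knockout rats (410−500 g) under 1.5% isoflurane at 37 °C; [11C] tracer 78.7−189.8 MBq by tail vein. 90 min list-mode microPET scan with filtered back-projection; ROIs drawn on MRI template; decay-corrected %ID/mL, n = 3. Blocking: unlabeled compound 10 mg/kg po in 5% DMSO/10% cremophor in 10 mM HCl, given 1 h before tracer.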

[3] = biological target: T1, Orexin receptor type 2 (Rattus norvegicus) (UniProt P56719); assay: Binding affinity to OX2 receptor in rat brain neocortex layer 6 at 3.6 nM by autoradiography in presence of EMPA; type: tissue-based; conditions: tested as the 11C-labelled form
T1 sequence (whole entry): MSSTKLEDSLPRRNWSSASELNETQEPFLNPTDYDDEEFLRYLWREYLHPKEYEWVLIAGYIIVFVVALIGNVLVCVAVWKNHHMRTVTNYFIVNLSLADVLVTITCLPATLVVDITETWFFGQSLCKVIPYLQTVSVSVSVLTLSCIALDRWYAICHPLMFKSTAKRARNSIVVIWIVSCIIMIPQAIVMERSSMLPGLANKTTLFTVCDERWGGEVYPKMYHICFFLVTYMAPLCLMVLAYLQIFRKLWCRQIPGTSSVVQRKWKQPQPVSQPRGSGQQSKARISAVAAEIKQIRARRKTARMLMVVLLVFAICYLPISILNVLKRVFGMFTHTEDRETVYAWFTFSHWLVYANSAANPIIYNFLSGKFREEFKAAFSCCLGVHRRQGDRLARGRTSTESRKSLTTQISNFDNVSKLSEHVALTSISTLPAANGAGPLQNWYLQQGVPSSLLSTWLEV

[4] = biological target: T1, Orexin receptor type 2 (Rattus norvegicus); assay: Binding affinity to OX2 receptor in rat brain neocortex layer 6 at 3.6 nM by autoradiography in presence of suvorexant; type: tissue-based; conditions: tested as the 11C-labelled form
[5] = biological target: Melatonin receptor type 1A (Homo sapiens) (UniProt P48039); assay: Antagonist activity at melatonin MT1A receptor (unknown origin) expressed in HEK 293 cells coexpressing Gqi5 chimeric G-protein after 1 hr by fluorescence-based analysis; type: cell-based
Melatonin receptor type 1A (Homo sapiens), sequence (P48039 whole entry): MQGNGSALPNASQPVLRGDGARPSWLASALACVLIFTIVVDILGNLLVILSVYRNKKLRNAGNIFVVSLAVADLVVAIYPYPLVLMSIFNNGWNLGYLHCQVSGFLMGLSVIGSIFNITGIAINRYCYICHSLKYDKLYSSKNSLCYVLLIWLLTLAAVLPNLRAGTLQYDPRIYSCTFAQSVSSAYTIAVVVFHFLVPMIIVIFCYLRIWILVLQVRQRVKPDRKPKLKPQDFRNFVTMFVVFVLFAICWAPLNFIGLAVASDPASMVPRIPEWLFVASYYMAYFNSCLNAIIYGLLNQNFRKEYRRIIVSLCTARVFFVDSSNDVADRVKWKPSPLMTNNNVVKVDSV
In short: (§3)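 HEK293 cells stably expressing target GPCR with Gqi5 chimeric G-protein, seeded on collagen I plates and cultured overnight; calcium dye loaded 1 h at 37 °C. Compound at final 3, 10, 30 μM preincubated 1 h at rt, then reference agonist added at EC20 or EC80; Ca2+ fluorescence read in real time.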

[6] = Octanol-phosphate buffer partition coefficient, log D of the compound at pH 7.4 by Shake flask method; type: physicochemical
In short: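 [11C]-labelled compound (about 200 000 cpm) in n-octanol and 0.1 M PBS pH 7.4, vortexed 3 min at rt and centrifuged; weighed aliquots of each phase γ-counted, with the organic layer repartitioned until stable. log D = log(cpm/g octanol ÷ cpm/g PBS); triplicate.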

[7] = biological target: T1, Orexin receptor type 2 (Rattus norvegicus); assay: Binding affinity to OX2 receptor in coronal rat brain neocortex layer 6 at 2.5 nM by autoradiography; type: tissue-based; conditions: tested as the 11C-labelled form
In short: (§4)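 Rat brain sections (20 μm) preincubated 20 min at rt in 25 mM HEPES pH 7.4 with 5 mM MgCl2 and 1 mM CaCl2, then incubated 60 min at rt with 11C radioligand; nonspecific binding with 10 μM unlabeled compound. Sections washed three times in cold water, dried, exposed to imaging plate 1 h alongside calibrated radioactive standards.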

[8] = Drug uptake in P-gp-knockout rat neocortex at 78.7 to 189.8 MBq, iv after 90 mins by PET analysis; type: ADME, organism-based; conditions: in vivo, 1.5 h; in short: as §2
[9] = biological target: T1, Orexin receptor type 2 (Rattus norvegicus); assay: Binding affinity to OX2 receptor in coronal rat hypothalamus at 2.5 nM by autoradiography; conditions: tested as the 11C-labelled form; in short: as §4
[10] = Ratio of flux ratio in pig LLC cells expressing MDR1 to flux ratio on pig LLC-PK1 cells; type: ADME, cell-based, Sus scrofa; in short: as §1
[11] = system: Cerebellum; assay: Drug uptake in P-gp-knockout rat cerebellum at 78.7 to 189.8 MBq, iv after 90 mins by PET analysis in presence of 10 mg/kg, po unlabeled compound; type: ADME, organism-based; set-up: dose 10 mg/kg, route oral; conditions: in vivo, 1.5 h; in short: as §2
[12] = biological target: Cannabinoid receptor 1 (Homo sapiens) (UniProt P21554); assay: Antagonist activity at cannabinoid CB1 receptor (unknown origin) expressed in HEK 293 cells coexpressing Gqi5 chimeric G-protein after 1 hr by fluorescence-based analysis; type: cell-based; in short: as §3
Cannabinoid receptor 1 (Homo sapiens), sequence (P21554 whole entry): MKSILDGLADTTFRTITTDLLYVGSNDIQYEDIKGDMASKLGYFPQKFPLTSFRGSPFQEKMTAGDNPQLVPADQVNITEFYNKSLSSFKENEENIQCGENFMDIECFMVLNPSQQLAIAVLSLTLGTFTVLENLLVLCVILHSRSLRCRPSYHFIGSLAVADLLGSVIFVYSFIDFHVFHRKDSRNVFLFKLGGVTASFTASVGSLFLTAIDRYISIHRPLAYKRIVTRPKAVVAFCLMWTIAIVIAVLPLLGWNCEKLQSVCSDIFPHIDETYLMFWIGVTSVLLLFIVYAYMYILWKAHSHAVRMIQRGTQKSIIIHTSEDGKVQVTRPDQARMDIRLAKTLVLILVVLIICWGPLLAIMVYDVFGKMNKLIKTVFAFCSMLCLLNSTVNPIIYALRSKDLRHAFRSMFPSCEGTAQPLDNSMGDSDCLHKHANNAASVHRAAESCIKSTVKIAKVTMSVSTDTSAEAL

[13] = biological target: T2, Orexin/Hypocretin receptor type 1 (Homo sapiens, UniProt O43613); assay: Displacement of [125I]-orexin-A from human OX1 receptor expressed in CHO cells after 30 mins by liquid scintillation counting analysis; type: cell-based
T2 sequence (O43613 whole entry): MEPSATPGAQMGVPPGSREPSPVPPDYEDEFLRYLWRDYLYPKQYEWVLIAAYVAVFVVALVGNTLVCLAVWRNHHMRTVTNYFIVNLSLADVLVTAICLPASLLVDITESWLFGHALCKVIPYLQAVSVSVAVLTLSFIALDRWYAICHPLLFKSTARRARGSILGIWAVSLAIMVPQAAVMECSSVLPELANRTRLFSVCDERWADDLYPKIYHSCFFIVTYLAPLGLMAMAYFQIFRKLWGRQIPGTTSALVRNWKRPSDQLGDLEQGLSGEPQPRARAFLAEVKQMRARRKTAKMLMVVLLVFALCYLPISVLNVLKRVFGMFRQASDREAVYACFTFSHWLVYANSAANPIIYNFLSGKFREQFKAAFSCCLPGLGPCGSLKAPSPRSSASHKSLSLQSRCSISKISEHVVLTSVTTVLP
In short: (§5)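 CHO membranes expressing human OX1R or OX2R (5 μg protein) incubated 30 min at rt with compound and [125I]-orexin A (2 nM stock) in HEPES buffer pH 7.5 with MgCl2, CaCl2, BSA. Nonspecific binding with 10 μM orexin A. Wells washed with HEPES/525 mM NaCl and DPM counted. % inhibition from test, control and nonspecific counts; mean of three wells.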

[14] = system: Hippocampus; assay: Drug uptake in P-gp-knockout rat hippocampus at 78.7 to 189.8 MBq, iv after 90 mins by PET analysis; type: ADME, organism-based; conditions: in vivo, 1.5 h; in short: as §2
[15] = Flux ratio of permeability from apical to basolateral to basolateral to apical side in pig LLC cells expressing MDR1 after 2 hrs; type: ADME, cell-based, Sus scrofa; in short: as §1
[16] = biological target: T1, Orexin receptor type 2 (Rattus norvegicus); assay: Binding affinity to OX2 receptor in coronal rat neocortex layer 6 at 2 nM by autoradiography; conditions: tested as the 11C-labelled form; in short: as §4
[17] = biological target: T3, Orexin receptor type 2 (Homo sapiens, UniProt O43614); assay: Displacement of [125I]-orexin-A from human OX2 receptor expressed in CHO cells after 30 mins by liquid scintillation counting analysis; type: cell-based; in short: as §5
T3 sequence (O43614 whole entry): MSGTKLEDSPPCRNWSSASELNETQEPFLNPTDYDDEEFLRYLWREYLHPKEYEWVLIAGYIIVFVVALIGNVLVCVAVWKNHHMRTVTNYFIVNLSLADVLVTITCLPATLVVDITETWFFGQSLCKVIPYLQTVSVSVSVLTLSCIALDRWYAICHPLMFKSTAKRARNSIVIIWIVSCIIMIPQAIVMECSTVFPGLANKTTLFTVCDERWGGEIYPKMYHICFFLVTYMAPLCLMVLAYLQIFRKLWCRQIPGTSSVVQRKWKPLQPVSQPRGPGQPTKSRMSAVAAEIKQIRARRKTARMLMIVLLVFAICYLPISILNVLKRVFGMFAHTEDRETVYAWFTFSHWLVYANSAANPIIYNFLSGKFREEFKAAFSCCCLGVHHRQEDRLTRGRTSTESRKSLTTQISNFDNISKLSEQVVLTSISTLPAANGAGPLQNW

[18] = Metabolic stability in P-gp-knockout rat brain assessed as unmetabolized drug level at 330 MBq after 30 min by HPLC chromatogram analysis; type: ADME, tissue-based; conditions: read-out: Stability
In short: (§6)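 Mdr1a-knockout rat (450 g) given [11C] tracer 330 MBq iv and decapitated at 30 min. Plasma deproteinised with MeCN; half-brain homogenised in 50% aqueous MeCN and deproteinised. Supernatants run on C18 radio-HPLC (MeCN/H2O/TEA 5/5/0.01, 1.5 mL/min). Parent % = parent peak area/total peak area × 100, decay corrected; n = 1.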

[19] = Drug uptake in rhesus monkey cerebellum at 115.5 MBq, iv after 30 seconds by PET analysis; type: ADME, organism-based, Macaca mulatta; conditions: in vivo, 0.5 min
In short: (§7)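 A single rhesus monkey, thiamylal induction then 1.5% isoflurane; 90 min 3D dynamic PET after transmission scan; [11C] tracer bolus via crural vein (115.5 MBq at baseline; 87.7 MBq after tariquidar 8 mg/kg iv over 10 min, 0.25 h before). ROIs on individual MRI; decay-corrected %SUV.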

[20] = system: Hippocampus; assay: Drug uptake in rhesus monkey hippocampus at 115.5 MBq, iv after 30 seconds by PET analysis; type: ADME, organism-based, Macaca mulatta; conditions: in vivo, 0.5 min; in short: as §7
[21] = system: Brain; assay: Ex vivo drug metabolism in P-gp-knockout rat brain assessed as retention time at 330 MBq after 30 min by HPLC chromatogram analysis; type: ADME, tissue-based; conditions: 0.5 h; in short: as §6
[22] = system: Thalamus; assay: Drug uptake in P-gp-knockout rat thalamus at 78.7 to 189.8 MBq, iv after 90 mins by PET analysis in presence of 10 mg/kg, po unlabeled compound; type: ADME, organism-based; set-up: dose 10 mg/kg, route oral; conditions: in vivo, 1.5 h; in short: as §2
[23] = system: Hippocampus; assay: Drug uptake in P-gp-knockout rat hippocampus at 78.7 to 189.8 MBq, iv after 90 mins by PET analysis in presence of 10 mg/kg, po unlabeled compound; type: ADME, organism-based; set-up: dose 10 mg/kg, route oral; conditions: in vivo, 1.5 h; in short: as §2
[24] = Drug uptake in rhesus monkey neocortex at 115.5 MBq, iv after 30 seconds by PET analysis; type: ADME, organism-based, Macaca mulatta; conditions: in vivo, 0.5 min; in short: as §7
[25] = Drug uptake in rhesus monkey neocortex at 115.5 MBq, iv after >30 seconds by PET analysis; type: ADME, organism-based, Macaca mulatta; conditions: in vivo; in short: as §7
[26] = Drug uptake in rhesus monkey cerebellum at 115.5 MBq, iv after >30 seconds by PET analysis; type: ADME, organism-based, Macaca mulatta; conditions: in vivo; in short: as §7
[27] = Drug uptake in P-gp-knockout rat neocortex at 78.7 to 189.8 MBq, iv after 90 mins by PET analysis in presence of 10 mg/kg, po unlabeled compound; type: ADME, organism-based; set-up: dose 10 mg/kg, route oral; conditions: in vivo, 1.5 h; in short: as §2
[28] = system: Brain; assay: Ex vivo drug uptake in P-gp-knockout rat brain assessed as retention time at 330 MBq after 30 min by HPLC chromatogram analysis; type: ADME, tissue-based; conditions: 0.5 h; in short: as §6
[29] = system: Hippocampus; assay: Drug uptake in rhesus monkey hippocampus at 115.5 MBq, iv after >30 seconds by PET analysis; type: ADME, organism-based, Macaca mulatta; conditions: in vivo; in short: as §7
[30] = system: Brain; assay: Drug uptake in rhesus monkey brain at 115.5 MBq, iv by PET analysis in presence of tariquidar; type: ADME, organism-based, Macaca mulatta; conditions: in vivo
[31] = Metabolic stability in P-gp-knockout rat plasma assessed as unmetabolized drug level at 330 MBq after 30 min by HPLC chromatogram analysis; type: ADME, cell-free; conditions: read-out: Stability; in short: as §6
[32] = HEK293, tested as the 11C-labelled form

COCc1nc(C)ncc1OC[C@@]1(c2cccc(F)c2)C[C@H]1C(=O)Nc1ccc(F)cn1
Ratio [1]: 0.84 | Drug uptake [2]: Active | Activity [3]: inactive | Activity [4]: inactive | Activity ([5]; HEK293): Active | Activity [5, 32]: Active | logD [6]: 2.97 | Activity [7]: Active | Drug uptake [8]: Active | Activity [9]: Active | Ratio [10]: 3.11 | Drug uptake [11]: Active | Activity ([12]; HEK293): Active | Activity [12, 32]: Active | Ki [13]: 1 nM | Drug uptake [14]: Active | Ratio [15]: 2.61 | Activity [16]: Active | Ki [17]: 1 nM

Cc1ncc(OC[C@@]2(c3cccc(F)c3)C[C@H]2C(=O)Nc2ccc(F)cn2)c(CO[11CH3])n1
remaining at 0.5 h [18]: 54% | Drug uptake [19]: Active | Drug uptake [20]: Active | Drug uptake [2]: Active | Retention_time [21]: 2 min | Drug uptake [22]: Active | Drug uptake [23]: Not Active | logD [6]: 2.97 | Drug uptake [24]: Active | Drug uptake [25]: Not Active | Drug uptake [8]: Active | Drug uptake [11]: Not Active | Drug uptake [26]: Not Active | Drug uptake [27]: Not Active | Retention_time [28]: 5.2 min | Drug uptake [14]: Active | Drug uptake [29]: Not Active | Drug uptake [30]: Active | remaining at 0.5 h [31]: 12%

COc1nc(NC(=O)[C@@H]2C[C@@]2(COc2cnc(C)nc2C)c2cccc(F)c2)ccc1F
Ratio [1]: 0.81 | logD [6]: 3.6 | Ratio [10]: 1.21 | Ki [13]: 12 nM | Ratio [15]: 0.98 | Ki [17]: 2 nM
